For orientation: MIC means the lowest concentration that inhibits growth of the organism. Higher therefore signals weaker potency. Broadly, the IC50 is the midpoint of a concentration-inhibition curve. As usually defined, the half-life is how long it takes for the measured level to halve.

In brackets after ≈: the same amount, converted by molar mass.

The text below walks through data of ChEMBL document CHEMBL5625173, “Antimycobacterial pyridine carboxamides: From design to in vivo activity” (Eur J Med Chem, 2023).

One data set relates to Mycolicibacterium smegmatis. Nature of the data set: Antimycobacterial activity against Mycobacterium smegmatis by alamar blue staining based microplate analysis. The class given is functional.
Conditions: not given
The procedure, abridged:
(§1)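 Microplate Alamar Blue assay, one of six mycobacterial strains tested (Mtb H37Rv, Mtb H37Ra, M. kansasii, M. avium, M. smegmatis, M. aurum); value reported as MIC.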
In general terms: The colour change of resazurin is a common sign of viable cells or microbes.
With `Nc1cncc(Cl)n1`, the MIC was not below 500 µg/mL.
Compound `COc1ccnc(C(=O)Nc2cncc(Cl)n2)c1` yielded an MIC not below 500 µg/mL.
On the same count and under the same terms, for `O=C(Nc1cnccn1)c1ccc2ccccc2n1` the value was not below 125 µg/mL; for `COc1ccnc(C(=O)Nc2cnccn2)c1`, not below 250 µg/mL; for `Nc1cnccn1`, not below 500 µg/mL.
For the compound `O=C(Nc1cnccn1)c1ccccn1`, the MIC is not below 500 µg/mL.
Same read-out and setting: the figure for `O=C(Nc1ccc(C(=O)O)c(O)c1)c1cccc(Cl)n1` is 125 µg/mL (≈ 427 µM); for `O=C(Nc1cnccn1)c1cccc(Cl)n1` it is not below 500 µg/mL.
Same read-out and setting: for `NNC(=O)c1ccncc1` [ISONIAZID] the value was 15.6 µg/mL (≈ 114 µM); for `O=C(Nc1ccc(C(=O)O)c(O)c1)c1ccc2ccccc2n1`, 31.2 µg/mL (≈ 101 µM).
Same read-out and setting: the figure for `COc1ccnc(C(=O)Nc2ccc(C(=O)O)c(O)c2)c1` is 125 µg/mL (≈ 434 µM).

System in a further data set: not listed separately
Put plainly: Drug metabolism in human liver microsomes assessed as M1 metabolite formation at 90 uM incubated for 3 hrs. It counts as ADME, Microsome.
Conditions: not given
The procedure, abridged:
(§2)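 Phase I metabolite identification: ammonium salt of the compound (for solubility) or its lactone, 90 μM, incubated with human liver microsomes for 3 h; metabolites detected by HPLC-MS, positive ion mode, by m/z.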
On to `O=C(Nc1ccc(C(=O)O)c(O)c1)c1ccc2ccccc2n1`, for which the Drug metabolism entry was “Metabolite_Detected”.

The test system of another data set is Mycolicibacterium aurum. Nature of the data set: Antimycobacterial activity against Mycobacterium aurum by alamar blue staining based microplate analysis.
Conditions: not given
It counts as functional. The procedure, abridged: as §1
Consider `Nc1cncc(Cl)n1`, for which the MIC is not below 500 µg/mL.
On the same count and under the same terms, for `COc1ccnc(C(=O)Nc2cncc(Cl)n2)c1` the value was 250 µg/mL (≈ 945 µM).
On the same count and under the same terms, for `O=C(Nc1cnccn1)c1ccc2ccccc2n1` the value was not below 125 µg/mL; for `COc1ccnc(C(=O)Nc2cnccn2)c1`, not below 250 µg/mL; for `Nc1cnccn1`, not below 500 µg/mL.
Still for that read-out and setting: for `O=C(Nc1cnccn1)c1ccccn1` the value was not below 500 µg/mL.
For the compound `O=C(Nc1ccc(C(=O)O)c(O)c1)c1cccc(Cl)n1`, the MIC is 125 µg/mL (≈ 427 µM).
Same read-out and setting: the figure for `O=C(Nc1cnccn1)c1cccc(Cl)n1` is not below 500 µg/mL; for `NNC(=O)c1ccncc1` [ISONIAZID] it is 3.91 µg/mL (≈ 28.5 µM); for `O=C(Nc1ccc(C(=O)O)c(O)c1)c1ccc2ccccc2n1` it is 15.6 µg/mL (≈ 50.7 µM).
Compound `COc1ccnc(C(=O)Nc2ccc(C(=O)O)c(O)c2)c1` showed an MIC of 62.5 µg/mL (≈ 217 µM).

For another data set, the system named is Mycobacterium tuberculosis. Nature of the data set: Antimycobacterial activity against Mycobacterium tuberculosis H37Rv by alamar blue staining based microplate analysis. It counts as functional.
Conditions: not given
The procedure, abridged: (§3)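 Microplate Alamar Blue assay. MIC values read at pH 6.6 (neutral). One acidic-pH test at pH 5.6 is footnoted separately.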
For `Nc1cncc(Cl)n1`, the MIC is more than 100 µg/mL.
The same measure, in the same setting: for `COc1ccnc(C(=O)Nc2cncc(Cl)n2)c1` the value was more than 100 µg/mL; for `O=C(Nc1cnccn1)c1ccc2ccccc2n1`, more than 100 µg/mL; for `COc1ccnc(C(=O)Nc2cnccn2)c1`, more than 100 µg/mL.
Turning to `Nc1cnccn1`, the MIC was more than 100 µg/mL.
As to `O=C(Nc1cnccn1)c1ccccn1`, the MIC is more than 100 µg/mL.
The same measure, in the same setting: for `O=C(Nc1ccc(C(=O)O)c(O)c1)c1cccc(Cl)n1` the value was 3.13 µg/mL (≈ 10.7 µM); for `O=C(Nc1cnccn1)c1cccc(Cl)n1`, more than 100 µg/mL; for `NNC(=O)c1ccncc1` [ISONIAZID], 0.2 µg/mL (≈ 1.46 µM).
The same measure, in the same setting: for `O=C(Nc1ccc(C(=O)O)c(O)c1)c1ccc2ccccc2n1` the value was 1.56 µg/mL (≈ 5.06 µM); for `COc1ccnc(C(=O)Nc2ccc(C(=O)O)c(O)c2)c1`, 1.56 µg/mL (≈ 5.41 µM).

System in another data set: not listed separately
Put plainly: Metabolic stability in human liver microsomes assessed as intrinsic clearance at 3 uM incubated for 45 mins by HPLC analysis. The class given is ADME, Microsome. Conditions: read-out: CLH. The procedure, abridged: (§4)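 Ammonium salt or lactone, 3 μM, incubated with human liver microsomes at physiological pH; reactions stopped at 0, 5, 15, 30 and 45 min and analysed by HPLC-MS; k, t1/2 and intrinsic clearance calculated from the HPLC-MS records.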
On the technique in general: Liver microsomes are vesicles of endoplasmic reticulum, rich in cytochrome P450 enzymes.
For `O=C(Nc1ccc(C(=O)O)c(O)c1)c1ccc2ccccc2n1`, the microsomal CLint at 3 µM is 2.2 µL/min/mg.

The test system of a further data set is Mycobacterium avium. Nature of the data set: Antimycobacterial activity against Mycobacterium avium by alamar blue staining based microplate analysis. The class given is functional.
Conditions: not given
The procedure, abridged:
as §3
Turning to `Nc1cncc(Cl)n1`, the MIC was more than 100 µg/mL.
On the same count and under the same terms, for `COc1ccnc(C(=O)Nc2cncc(Cl)n2)c1` the value was more than 100 µg/mL; for `O=C(Nc1cnccn1)c1ccc2ccccc2n1`, more than 100 µg/mL; for `COc1ccnc(C(=O)Nc2cnccn2)c1`, more than 100 µg/mL.
Still for that read-out and setting: for `Nc1cnccn1` the value was more than 100 µg/mL; for `O=C(Nc1cnccn1)c1ccccn1`, more than 100 µg/mL.
`O=C(Nc1ccc(C(=O)O)c(O)c1)c1cccc(Cl)n1`: the lowest concentration to inhibit growth (MIC) was 100 µg/mL (≈ 342 µM).
Still for that read-out and setting: the figure for `O=C(Nc1cnccn1)c1cccc(Cl)n1` is more than 100 µg/mL; for `NNC(=O)c1ccncc1` [ISONIAZID] it is 12.5 µg/mL (≈ 91.1 µM).
The compound `O=C(Nc1ccc(C(=O)O)c(O)c1)c1ccc2ccccc2n1` yielded an MIC of 100 µg/mL (≈ 324 µM).
`COc1ccnc(C(=O)Nc2ccc(C(=O)O)c(O)c2)c1` yielded an MIC of more than 100 µg/mL.

System in the next data set: not listed separately
Put plainly: Cytotoxicity against human HepG2 cells assessed as inhibition of cell viability. It counts as toxicity, cell-based.
Conditions: not given
Consider `Nc1cncc(Cl)n1`, for which the IC50 was more than 1000 µM.
The same measure, in the same setting: for `COc1ccnc(C(=O)Nc2cncc(Cl)n2)c1` the value was more than 500 µM; for `O=C(Nc1cnccn1)c1ccc2ccccc2n1`, more than 100 µM.
Consider `COc1ccnc(C(=O)Nc2cnccn2)c1`, for which the IC50 was more than 250 µM.
For `Nc1cnccn1`, the 50% inhibitory concentration (IC50) is more than 1000 µM.
For the compound `O=C(Nc1cnccn1)c1ccccn1`, the IC50 is more than 1000 µM.
Turning to `O=C(Nc1ccc(C(=O)O)c(O)c1)c1cccc(Cl)n1`, the IC50 was more than 1000 µM.
Same read-out and setting: the figure for `O=C(Nc1cnccn1)c1cccc(Cl)n1` is more than 250 µM.
On the same count and under the same terms, for `NNC(=O)c1ccncc1` [ISONIAZID] the value was more than 1000 µM; for `O=C(Nc1ccc(C(=O)O)c(O)c1)c1ccc2ccccc2n1`, more than 1000 µM; for `COc1ccnc(C(=O)Nc2ccc(C(=O)O)c(O)c2)c1`, more than 1000 µM.

The next data set relates to Mycobacterium tuberculosis. Nature of the data set: Antimycobacterial activity against Mycobacterium tuberculosis MAT1 by alamar blue staining based microplate analysis. It counts as functional.
Conditions: not given
Take `O=C(Nc1ccc(C(=O)O)c(O)c1)c1ccc2ccccc2n1`: the MIC came to 12.5 µg/mL (≈ 40.5 µM).

System in the next data set: not listed separately
Put plainly: Metabolic stability in human liver microsomes assessed as half life at 3 uM incubated for 45 mins by HPLC-MS analysis. The class given is ADME, Microsome.
Conditions: not given
The procedure, abridged: as §4
On to `O=C(Nc1ccc(C(=O)O)c(O)c1)c1ccc2ccccc2n1`, for which the half-life at 3 µM amounted to 10.5 h.

System in another data set: not listed separately
Nature of the data set: Selectivity index, ratio of IC50 for cytotoxicity against human HepG2 cells to MIC for antimycobacterial activity against Mycobacterium tuberculosis H37Rv. It counts as toxicity, cell-based. The settings on record: read-out: Selectivity Index.
As to `O=C(Nc1ccc(C(=O)O)c(O)c1)c1cccc(Cl)n1`, the selectivity ratio came to 93.5.
Same read-out and setting: the figure for `O=C(Nc1ccc(C(=O)O)c(O)c1)c1ccc2ccccc2n1` is 198; for `COc1ccnc(C(=O)Nc2ccc(C(=O)O)c(O)c2)c1` it is 185.

In another data set the test system is Mycobacterium tuberculosis. Nature of the data set: Antimycobacterial activity against Mycobacterium tuberculosis H37Ra by alamar blue staining based microplate analysis. The class given is functional.
Conditions: not given
The procedure, abridged:
as §3
`Nc1cncc(Cl)n1` registered an MIC not below 500 µg/mL.
On to `COc1ccnc(C(=O)Nc2cncc(Cl)n2)c1`, for which the MIC is not below 500 µg/mL.
Same read-out and setting: for `O=C(Nc1cnccn1)c1ccc2ccccc2n1` the value was not below 125 µg/mL.
On the same count and under the same terms, for `COc1ccnc(C(=O)Nc2cnccn2)c1` the value was not below 250 µg/mL; for `Nc1cnccn1`, not below 500 µg/mL.
Same read-out and setting: for `O=C(Nc1cnccn1)c1ccccn1` the value was 250 µg/mL (≈ 1250 µM).
As to `O=C(Nc1ccc(C(=O)O)c(O)c1)c1cccc(Cl)n1`, the lowest concentration to inhibit growth (MIC) was 125 µg/mL (≈ 427 µM).
Still for that read-out and setting: the figure for `O=C(Nc1cnccn1)c1cccc(Cl)n1` is not below 500 µg/mL; for `NNC(=O)c1ccncc1` [ISONIAZID] it is 0.25 µg/mL (≈ 1.82 µM).
For the compound `O=C(Nc1ccc(C(=O)O)c(O)c1)c1ccc2ccccc2n1`, inhibition of growth (MIC) required 31.2 µg/mL (≈ 101 µM).
Still for that read-out and setting: for `COc1ccnc(C(=O)Nc2ccc(C(=O)O)c(O)c2)c1` the value was 31.2 µg/mL (≈ 108 µM).

The subject of the next data set is Mycobacterium tuberculosis. Nature of the data set: Antimycobacterial activity against Mycobacterium tuberculosis IZAK by alamar blue staining based microplate analysis. The class given is functional.
Conditions: not given
The compound `O=C(Nc1ccc(C(=O)O)c(O)c1)c1ccc2ccccc2n1` came in with an MIC of 6.25 µg/mL (≈ 20.3 µM).

In a further data set the test system is Mycobacterium kansasii. Nature of the data set: Antimycobacterial activity against Mycobacterium kansasii by alamar blue staining based microplate analysis. The class given is functional.
Conditions: not given
The procedure, abridged: as §1
Turning to `Nc1cncc(Cl)n1`, the MIC is more than 100 µg/mL.
Same read-out and setting: the figure for `COc1ccnc(C(=O)Nc2cncc(Cl)n2)c1` is more than 100 µg/mL; for `O=C(Nc1cnccn1)c1ccc2ccccc2n1` it is more than 100 µg/mL.
Still for that read-out and setting: the figure for `COc1ccnc(C(=O)Nc2cnccn2)c1` is 50 µg/mL (≈ 217 µM); for `Nc1cnccn1` it is more than 100 µg/mL; for `O=C(Nc1cnccn1)c1ccccn1` it is more than 100 µg/mL.
Turning to `O=C(Nc1ccc(C(=O)O)c(O)c1)c1cccc(Cl)n1`, the MIC is more than 100 µg/mL.
On the same count and under the same terms, for `O=C(Nc1cnccn1)c1cccc(Cl)n1` the value was 50 µg/mL (≈ 213 µM).
Still for that read-out and setting: the figure for `NNC(=O)c1ccncc1` [ISONIAZID] is 12.5 µg/mL (≈ 91.1 µM); for `O=C(Nc1ccc(C(=O)O)c(O)c1)c1ccc2ccccc2n1` it is 100 µg/mL (≈ 324 µM); for `COc1ccnc(C(=O)Nc2ccc(C(=O)O)c(O)c2)c1` it is more than 100 µg/mL.

System in a further data set: not listed separately
Put plainly: Drug metabolism in human liver microsomes assessed as M2 metabolite formation at 90 uM incubated for 3 hrs. The class given is ADME, Microsome.
Conditions: not given
The procedure, abridged:
as §2
In the case of `O=C(Nc1ccc(C(=O)O)c(O)c1)c1ccc2ccccc2n1`, the Drug metabolism entry is recorded as “Metabolite_Detected”.
